Measured values from ChEMBL document CHEMBL1154995, “Synthesis of azaisoflavones and their inhibitory activities of NO production in activated microglia” (Bioorg Med Chem Lett, 2008).
Activity calls are given as the source filed them. The calls are words filed in the database; no cut-off is given here.

System: BV-2
Test: Inhibition of iNOS expression in LPS-activated mouse BV2 cells at 1-10 uM after 6 hrs by Western blot
Type: functional, cell-based
Settings: not given
Procedure, shortened: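 BV-2 cells treated 6 h with compound (1–10 μM) during LPS (100 ng/mL) activation; protein assessed by blotting with anti-tubulin as loading control; representative of three independent experiments.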

Structure (SMILES)	Activity
CCn1cc(-c2ccc(O)cc2)c(=O)c2c(O)cc(O)cc21 [AZAISOFLAVONE]	Dose-dependent effect

System: BV-2
Test: Inhibition of NO production in LPS-activated mouse BV2 cells after 24 hrs by Griess method
Type: functional, cell-based
Settings: BV-2, 24 h
Procedure, shortened: (§1)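 Murine BV-2 microglia stimulated with LPS 100 ng/mL with or without sample for 24 h; nitrite in culture medium measured by Griess reaction. Percent inhibition relative to LPS control at 10 μM, n = 3; IC50 also derived.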

Structure (SMILES)	IC50 [µM]
CCn1cc(-c2ccc(OC)cc2)c(=O)c2ccccc21	25.8
CCn1cc(-c2ccc(O)cc2)c(=O)c2ccccc21	18.5
CCn1cc(-c2ccc(OC)cc2)c(=O)c2c(OC)cc(OC)cc21	17.6
COc1ccc(-c2c[nH]c3cc(OC)cc(OC)c3c2=O)cc1	20.5
O=c1c(-c2ccc(O)cc2)c[nH]c2ccccc12	15.6
CCn1cc(-c2ccc(O)cc2)c(=O)c2c(O)cc(O)cc21 [AZAISOFLAVONE]	7.83
Cn1cc(-c2ccc(O)cc2)c(=O)c2ccccc21	9.91
COc1ccc(-c2cn(C)c3ccccc3c2=O)cc1	18.8
Cn1cc(-c2ccc(O)cc2)c(=O)c2c(O)cc(O)cc21	13.3
O=c1c(-c2ccc(O)cc2)c[nH]c2cc(O)cc(O)c12	10.9

System: not listed separately
Test: Cytotoxicity against mouse BV2 cells assessed as cell viability at 10 uM by MTT assay
Type: cell-based
Settings: bv-2, 10 µM
Procedure, shortened: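 BV-2 microglia viability determined by MTT assay alongside the LPS (100 ng/mL) nitrite experiment.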

Structure (SMILES)	Activity
COc1ccc(-c2c[nH]c3cc(OC)ccc3c2=O)cc1	Toxic
COc1ccc(-c2c[nH]c3ccccc3c2=O)cc1	Toxic

System: BV-2
Test: Inhibition of NO production in LPS-activated mouse BV2 cells at 10 uM after 24 hrs by Griess method relative to control
Type: functional
Settings: not given
Procedure, shortened: as §1

Structure (SMILES)	Activity
COc1ccc(-c2c[nH]c3cc(OC)ccc3c2=O)cc1	inactive
COc1ccc(-c2c[nH]c3ccccc3c2=O)cc1	inactive

Same assay, conditions: BV-2, 24 h

Structure (SMILES)	inhibition at 10 µM [%]
CCn1cc(-c2ccc(OC)cc2)c(=O)c2ccccc21	14.9
CCn1cc(-c2ccc(O)cc2)c(=O)c2ccccc21	27
CCn1cc(-c2ccc(OC)cc2)c(=O)c2c(OC)cc(OC)cc21	27.3
COc1ccc(-c2c[nH]c3cc(OC)cc(OC)c3c2=O)cc1	23.2
O=c1c(-c2ccc(O)cc2)c[nH]c2ccccc12	29.5
CCn1cc(-c2ccc(O)cc2)c(=O)c2c(O)cc(O)cc21 [AZAISOFLAVONE]	58.1
Cn1cc(-c2ccc(O)cc2)c(=O)c2ccccc21	47.4
COc1ccc(-c2cn(C)c3ccccc3c2=O)cc1	31.9
Cn1cc(-c2ccc(O)cc2)c(=O)c2c(O)cc(O)cc21	39.3
O=c1c(-c2ccc(O)cc2)c[nH]c2cc(O)cc(O)c12	45
